What is called IC50 is the concentration that inhibits the measured activity by half. The bioavailability is dose-corrected exposure relative to a reference, in per cent. A high value points to much systemic uptake. For orientation: clearance means the volume of plasma or blood freed of the substance per unit of time. Read a low clearance as a low capacity for elimination. Broadly, the Tmax is the time from dosing to the highest level. As usually defined, the Cmax is the highest concentration seen after dosing.

SMILES strings stand for the structures. Bounds are passed on as bounds.

Consider 15 compounds from ChEMBL document CHEMBL4043255, “Design, synthesis and biological evaluation of novel histone deacetylase inhibitors incorporating 4-aminoquinazolinyl systems as capping groups” (Bioorg Med Chem Lett, 2017).

A short description of data set [1]: Inhibition of HDAC in human HeLa nuclear extract using Fluor de Lys as substrate after 15 mins by fluorescence assay.
Data set [2] concerns the target T1, Protein deacetylase HDAC6 (Homo sapiens, UniProt Q9UBN7).
T1 sequence (Q9UBN7 whole entry): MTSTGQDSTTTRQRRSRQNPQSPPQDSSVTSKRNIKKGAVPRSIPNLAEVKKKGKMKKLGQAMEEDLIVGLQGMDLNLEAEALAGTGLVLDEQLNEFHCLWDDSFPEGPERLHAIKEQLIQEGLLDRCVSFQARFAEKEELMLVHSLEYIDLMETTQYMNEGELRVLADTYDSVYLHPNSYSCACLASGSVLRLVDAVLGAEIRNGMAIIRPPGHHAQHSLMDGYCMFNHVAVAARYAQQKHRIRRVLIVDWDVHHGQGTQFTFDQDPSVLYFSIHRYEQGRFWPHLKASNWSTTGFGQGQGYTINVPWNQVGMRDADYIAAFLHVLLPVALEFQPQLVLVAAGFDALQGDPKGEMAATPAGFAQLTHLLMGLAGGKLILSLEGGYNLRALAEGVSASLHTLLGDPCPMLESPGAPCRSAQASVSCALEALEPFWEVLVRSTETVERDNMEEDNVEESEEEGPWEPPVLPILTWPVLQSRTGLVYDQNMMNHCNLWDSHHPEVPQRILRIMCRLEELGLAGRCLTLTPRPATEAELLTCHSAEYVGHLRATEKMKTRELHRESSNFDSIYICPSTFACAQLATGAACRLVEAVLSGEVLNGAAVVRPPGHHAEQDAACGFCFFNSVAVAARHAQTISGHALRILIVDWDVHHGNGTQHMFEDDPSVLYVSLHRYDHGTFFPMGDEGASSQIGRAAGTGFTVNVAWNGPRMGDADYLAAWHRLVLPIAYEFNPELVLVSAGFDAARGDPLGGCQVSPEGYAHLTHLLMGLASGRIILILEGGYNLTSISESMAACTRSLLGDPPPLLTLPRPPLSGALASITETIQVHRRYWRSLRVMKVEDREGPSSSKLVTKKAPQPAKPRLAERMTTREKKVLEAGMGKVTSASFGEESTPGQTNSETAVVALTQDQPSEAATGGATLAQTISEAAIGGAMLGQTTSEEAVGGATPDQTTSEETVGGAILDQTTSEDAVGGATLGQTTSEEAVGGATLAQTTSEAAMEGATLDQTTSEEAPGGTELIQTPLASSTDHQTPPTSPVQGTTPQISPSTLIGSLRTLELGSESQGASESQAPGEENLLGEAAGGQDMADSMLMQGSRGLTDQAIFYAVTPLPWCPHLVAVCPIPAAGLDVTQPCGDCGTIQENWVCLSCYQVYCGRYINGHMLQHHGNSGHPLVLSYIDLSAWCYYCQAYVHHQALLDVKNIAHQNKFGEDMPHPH
In words: Inhibition of HDAC6 (unknown origin).

In a further data set the test system is MDA-MB-231. In words: Anti-proliferative activity against human MDA-MB-231 cells after 48 hrs by MTT assay. Type of data set: functional, cell-based. Particulars: MDA-MB-231, 48 h. (Formazan colour is commonly taken as a measure of viable cells.)
The subject of a further data set is HCT-116. In words: Anti-proliferative activity against human HCT116 cells after 48 hrs by MTT assay. The format is functional, cell-based. Particulars: HCT-116, 48 h.
In data set [3] the target is Voltage-gated inwardly rectifying potassium channel KCNH2 (Homo sapiens, UniProt Q12809). In words: Inhibition of recombinant human ERG expressed in HEK293 cells at -80 mV holding potential measured for 9 mins by Qpatch clamp method. The format is cell-based.
Voltage-gated inwardly rectifying potassium channel KCNH2, sequence (Q12809 whole entry): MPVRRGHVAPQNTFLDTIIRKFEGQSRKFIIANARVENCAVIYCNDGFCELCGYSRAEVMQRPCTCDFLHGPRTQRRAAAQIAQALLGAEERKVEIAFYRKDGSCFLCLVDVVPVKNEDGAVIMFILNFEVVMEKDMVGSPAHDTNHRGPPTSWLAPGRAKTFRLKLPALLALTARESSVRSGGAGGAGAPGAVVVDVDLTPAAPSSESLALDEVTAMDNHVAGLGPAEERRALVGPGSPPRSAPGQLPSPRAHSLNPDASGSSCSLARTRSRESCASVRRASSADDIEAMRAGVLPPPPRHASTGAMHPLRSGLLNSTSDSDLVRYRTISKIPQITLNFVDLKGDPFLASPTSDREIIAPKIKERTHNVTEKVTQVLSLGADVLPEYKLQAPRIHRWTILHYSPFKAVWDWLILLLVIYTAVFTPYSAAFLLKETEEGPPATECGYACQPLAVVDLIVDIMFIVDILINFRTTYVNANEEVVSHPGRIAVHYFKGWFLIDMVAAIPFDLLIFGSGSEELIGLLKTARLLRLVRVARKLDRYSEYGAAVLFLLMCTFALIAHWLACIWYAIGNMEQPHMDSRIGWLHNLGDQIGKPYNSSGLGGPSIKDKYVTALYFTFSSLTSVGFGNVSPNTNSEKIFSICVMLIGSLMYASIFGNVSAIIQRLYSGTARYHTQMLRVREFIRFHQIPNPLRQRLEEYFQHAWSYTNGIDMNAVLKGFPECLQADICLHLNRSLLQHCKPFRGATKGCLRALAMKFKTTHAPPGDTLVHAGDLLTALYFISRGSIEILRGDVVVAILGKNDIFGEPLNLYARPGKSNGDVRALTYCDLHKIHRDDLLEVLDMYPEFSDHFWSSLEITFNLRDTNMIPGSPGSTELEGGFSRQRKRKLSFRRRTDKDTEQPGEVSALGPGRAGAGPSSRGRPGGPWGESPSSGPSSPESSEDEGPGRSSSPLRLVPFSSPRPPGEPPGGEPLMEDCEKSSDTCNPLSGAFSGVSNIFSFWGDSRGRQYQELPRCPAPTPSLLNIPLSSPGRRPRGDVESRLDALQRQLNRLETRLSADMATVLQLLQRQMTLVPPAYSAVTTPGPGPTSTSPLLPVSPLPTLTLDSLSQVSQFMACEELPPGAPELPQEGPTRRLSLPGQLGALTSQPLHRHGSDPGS
A further data set addresses T2, Histone deacetylase 8 (Homo sapiens, UniProt Q9BY41).
T2 sequence (Q9BY41 whole entry): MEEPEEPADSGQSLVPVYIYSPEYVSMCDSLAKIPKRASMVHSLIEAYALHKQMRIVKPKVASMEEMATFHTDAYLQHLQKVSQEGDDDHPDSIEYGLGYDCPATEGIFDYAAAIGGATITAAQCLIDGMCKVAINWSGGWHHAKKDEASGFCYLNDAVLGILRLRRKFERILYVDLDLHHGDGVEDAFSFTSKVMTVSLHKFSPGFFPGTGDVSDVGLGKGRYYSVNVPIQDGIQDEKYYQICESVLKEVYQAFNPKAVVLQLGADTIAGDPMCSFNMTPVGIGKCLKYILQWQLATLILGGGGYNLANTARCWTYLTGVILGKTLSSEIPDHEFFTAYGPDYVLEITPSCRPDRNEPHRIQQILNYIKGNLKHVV
As to the kind of experiment: Inhibition of HDAC8 (unknown origin).

A further data set has as its system MRC5. As to the kind of experiment: Anti-proliferative activity against human MRC5 cells after 48 hrs by MTT assay. Particulars: MRC5, 48 h. Type of data set: ADME, cell-based.
In another data set the test system is PC-3. As to the kind of experiment: Anti-proliferative activity against human PC3 cells after 48 hrs by MTT assay. Type of data set: functional, cell-based. Particulars: PC-3, 48 h.
The test system of data set [4] is A549. As to the kind of experiment: Anti-proliferative activity against human A549 cells after 48 hrs by MTT assay. Type of data set: functional, cell-based. Particulars: A549, 48 h.
Another data set has as its system K562. As to the kind of experiment: Anti-proliferative activity against human K562 cells after 48 hrs by MTT assay. Type of data set: functional, cell-based. Particulars: K562, 48 h.
The target in the next data set is Histone deacetylase 1 (Homo sapiens, UniProt Q13547). In words: Inhibition of HDAC1 (unknown origin).
Histone deacetylase 1, sequence (Q13547 whole entry): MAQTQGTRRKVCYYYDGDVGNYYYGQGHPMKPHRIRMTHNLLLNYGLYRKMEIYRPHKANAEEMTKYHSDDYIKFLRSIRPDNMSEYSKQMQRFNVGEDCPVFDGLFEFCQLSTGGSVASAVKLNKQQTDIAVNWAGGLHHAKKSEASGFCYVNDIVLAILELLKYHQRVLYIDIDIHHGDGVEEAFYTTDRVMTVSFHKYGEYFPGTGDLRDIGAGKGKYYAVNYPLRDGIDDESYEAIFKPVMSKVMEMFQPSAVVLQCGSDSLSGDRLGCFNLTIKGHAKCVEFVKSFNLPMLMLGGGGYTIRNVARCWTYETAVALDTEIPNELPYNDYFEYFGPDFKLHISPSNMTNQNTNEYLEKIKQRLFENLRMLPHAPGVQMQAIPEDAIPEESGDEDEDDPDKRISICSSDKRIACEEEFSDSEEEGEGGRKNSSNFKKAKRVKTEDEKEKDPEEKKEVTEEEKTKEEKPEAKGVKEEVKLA
Data set [5] can be described thus: in vivo. Particulars: Sprague-Dawley, rat, po, 20 mg/kg.
Data set [6] can be described thus: in vivo. Particulars: Sprague-Dawley, rat, iv, 2 mg/kg.
For data set [7], the system named is A549. As to the kind of experiment: Antitumor activity against human A549 cells xenografted in mouse assessed as tumor growth inhibition at 20 mg/kg, ip administered once every other day for 21 days relative to control. Type of data set: functional. Particulars: 504 h, read-out: TGI. The gist of the method:
(§1)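 Mice bearing non-small cell lung cancer A549 xenografts were given the compound ip at 20 or 40 mg/kg once every other day for a 21-day efficacy study.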
Background: A xenograft is tissue or cells of one species grown in another, often human tumour cells in immunodeficient mice.

A short description of data set [8]: Clearance in Sprague-Dawley rat at 2 mg/kg, iv by HPLC method. Particulars: in vivo. The format is ADME, organism-based. The gist of the method:
(§2)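 Female Sprague-Dawley rats were dosed with the compound at 2 mg/kg iv (for clearance and terminal half-life) or 20 mg/kg orally (for Cmax, Tmax and oral bioavailability). Blood was collected at various time points up to 24 h, and plasma was analyzed by HPLC coupled to triple quadrupole mass spectrometry.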

For data set [9], the system named is A549. As to the kind of experiment: Antitumor activity against human A549 cells xenografted in mouse assessed as tumor growth inhibition at 40 mg/kg, ip administered once every other day for 21 days relative to control. The format is functional. Particulars: 504 h, read-out: TGI. The gist of the method: as §1
A short description of data set [10]: Oral bioavailability in Sprague-Dawley rat at 20 mg/kg by HPLC method. The format is ADME, organism-based. Particulars: in vivo. The gist of the method: as §2
For a further data set, the system named is Mus musculus. In words: Toxicity in mouse xenografted with human A549 cells at 20 to 40 mg/kg, ip administered once every other day for 21 days. Type of data set: organism-based. Particulars: in vivo, 504 h. The gist of the method: as §1
Data set [11] in a line: Terminal half life in Sprague-Dawley rat at 2 mg/kg, iv by HPLC method. The format is ADME, organism-based. Particulars: in vivo, read-out: beta t1/2 (converted). The method in brief: as §2
The nature of data set [12]: Tmax in Sprague-Dawley rat at 20 mg/kg, po by HPLC method. The format is ADME, organism-based. Particulars: in vivo. The gist of the method: as §2
The nature of data set [13]: Cmax in Sprague-Dawley rat at 20 mg/kg, po by HPLC method. Type of data set: ADME, organism-based. The arrangement: dose 20 mg/kg, route oral. Particulars: in vivo. The method in brief:
as §2

As to `Cc1cccc2c(NCCCCCCC(=O)NO)ncnc12`, in data set [1], the IC50 amounted to 55.2 nM.
Consider `O=C(CCCCCCNc1ncnc2ccccc12)NO`, for which the IC50 in data set [1] worked out at 33.8 nM.
Compound `COc1cc2ncnc(NCCCCCCC(=O)NO)c2cc1OC` came in with an IC50 in data set [1] of 13.1 nM.
In [1], `O=C(CCCCCCNc1ncnc2cc(F)ccc12)NO` gave an IC50 of 20.7 nM.
`COc1cc2ncnc(NCCCCCC(=O)NO)c2cc1OC`: in data set [1], the IC50 was 10.5 nM.
Compound `O=C(CCCCCCNc1ncnc2cc(Cl)ccc12)NO` displayed an IC50 in data set [1] of 24.2 nM.
`O=C(CCCCCCNc1ncnc2ccc(F)cc12)NO`: the concentration for half-maximal inhibition (IC50) is 8 nM in [2]; 490 nM in the data set with MDA-MB-231; 3450 nM with HCT-116; above 30 µM in [3]; 1460 nM on Histone deacetylase 8; 76.5 µM in the data set with MRC5. Besides, the IC50 with PC-3 was found to be 1020 nM; in the data set with A549 [4] it was 147 nM; in data set [1], 8.17 nM; in the data set with K562, 860 nM; at Histone deacetylase 1, 13 nM.
For the compound `COCCOc1cc2ncnc(NCCCCCCC(=O)NO)c2cc1OCCOC`, the IC50 in data set [1] came out at 152 nM.
Regarding `O=C(CCCCCCC(=O)Nc1ccccc1)NO` [VORINOSTAT], the bioavailability in “in vivo [5]” was 11%. Further, the half-life in “in vivo [6]” amounted to 12 min. For the same compound, 2920 nM corresponded to half-maximal inhibition in the data set with PC-3 (IC50).
Compound `Nc1ccc2ncnc(NCCCCCCC(=O)NO)c2c1` gave an IC50 in data set [1] of 12.1 nM.
The compound `O=C(CCCCCCNc1ncnc2ccc([N+](=O)[O-])cc12)NO` registered a half-inhibitory concentration (IC50) in [1] of 22.9 nM.
Consider `O=C(CCCCCCNc1ncnc2ccc(Cl)cc12)NO`, for which the IC50 in data set [2] was 7 nM; with MDA-MB-231, 170 nM; in the data set with HCT-116, 2110 nM; in data set [3], above 30 µM; against Histone deacetylase 8, 1970 nM; in the data set on MRC5, 54.9 µM. Also, the IC50 with PC-3 came to 760 nM; in the data set with A549 [4] it was 80 nM; in data set [1] it was 3.08 nM; in the data set on K562, 1210 nM; on Histone deacetylase 1, 11 nM. Further, the inhibition in vivo at 20 mg/kg in the data set with A549 [7] amounted to 53.1%. In addition, the clearance in data set [8] is 53 mL/min/kg. Also, in the data set with A549 [9], the inhibition in vivo at 40 mg/kg came to 76.4%. For the same compound, the bioavailability in [10] was 16.8%. In the data set with Mus musculus, the Activity entry is given as “Non-Toxic”. The half-life in data set [11] is 172 min. In data set [12], the time to peak (Tmax) was determined as 15 min. In data set [13], the Cmax came to 146 ng/mL.
`O=C(CCCCCNc1ncnc2ccccc12)NO`: the IC50 in [1] worked out at 41.2 nM.
In data set [1], `O=C(CCCCCCNC(=O)c1ccccc1)NO` came in with an IC50 above 2000 nM.
The compound `Cc1ccc2ncnc(NCCCCCCC(=O)NO)c2c1` gave an IC50 in [1] of 20.2 nM.
